Results reported in ChEMBL document CHEMBL3864182, “Discovery and Optimization of a Novel Triazole Series of GPR142 Agonists for the Treatment of Type 2 Diabetes” (ACS Med Chem Lett, 2016).
In brackets after ≈: the same amount, converted by molar mass. Activity calls are given as the source filed them. The calls are words filed in the database; no cut-off is given here.

Columns and labels:
[1] = Drug level in fasted C57BL/6 mouse plasma at 3 mg/kg, po measured after 2.5 hrs post dose; assay type: ADME, organism-based
Summary of the method: (§1)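 Plasma sampled from the oral glucose tolerance test mice (5 g/kg dextrose challenge) at 2.5 h after oral dosing. Total drug level measured; free level derived using the unbound plasma fraction.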

[2] = molecular target: Voltage-dependent L-type calcium channel subunit alpha-1C (Homo sapiens, UniProt Q13936); test: Inhibition of Cav1.2 (unknown origin)
[3] = tested on: Mus musculus; test: Antihyperglycemic activity in fasted C57BL/6 mouse assessed as reduction in glucose AUC (0 to 120 mins) at 1 mg/kg, po administered prior to dextrose challenge by oral glucose tolerance test; assay type: functional; design: scale not given: the % may be the effect or the level left
Summary of the method: (§2)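 Lean mice given the compound orally (1 to 30 mpk), then orally challenged with 5 g/kg dextrose. Glucose excursion expressed as AUC0–120 min reduction versus vehicle. N = 7 per group; ANOVA with Dunnett's post-test.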

[4] = Metabolic stability in rat liver microsomes assessed as compound remaining at 1 uM measured after 30 mins; assay type: ADME; settings: read-out: Stability
[5] = Fraction unbound in fasted C57BL/6 mouse plasma at 30 mg/kg, po measured after 2.5 hrs post dose; assay type: ADME, organism-based; settings: in vivo
[6] = Half life in Sprague-Dawley rat at 1 mg/kg, iv or 2 mg/kg, po; assay type: ADME, organism-based; settings: in vivo
[7] = Apparent permeability in pig LLC-PK1 cells at 5 uM measured after 3 hrs; assay type: ADME, cell-based, Sus scrofa
[8] = molecular target: T1, Probable G-protein coupled receptor 142 (Homo sapiens, UniProt Q7Z601); test: Agonist activity at human GPR142 expressed in CHO cells measured for 3 to 5 mins by Fluo-4AM dye-based FLIPR assay; assay type: cell-based
T1 sequence (Q7Z601 whole entry): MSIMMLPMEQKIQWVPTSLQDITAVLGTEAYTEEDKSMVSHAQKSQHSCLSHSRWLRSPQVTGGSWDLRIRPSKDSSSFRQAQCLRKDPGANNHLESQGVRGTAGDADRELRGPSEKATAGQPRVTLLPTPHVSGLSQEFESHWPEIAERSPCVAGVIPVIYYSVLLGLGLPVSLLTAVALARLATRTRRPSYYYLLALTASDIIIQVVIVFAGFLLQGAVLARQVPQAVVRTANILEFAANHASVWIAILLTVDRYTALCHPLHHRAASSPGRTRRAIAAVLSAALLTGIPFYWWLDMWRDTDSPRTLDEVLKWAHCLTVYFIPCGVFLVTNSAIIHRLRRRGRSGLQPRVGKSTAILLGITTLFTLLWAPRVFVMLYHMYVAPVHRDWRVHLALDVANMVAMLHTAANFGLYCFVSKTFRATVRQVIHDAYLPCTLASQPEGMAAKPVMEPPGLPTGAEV

[9] = Solubility of the compound in PBS at pH 7; assay type: physicochemical
[10] = molecular target: T2, Probable G-protein coupled receptor 142 (Mus musculus, UniProt Q7TQN9); test: Agonist activity at mouse GPR142 expressed in CHO cells measured for 3 to 5 mins by Fluo-4AM dye-based FLIPR assay; assay type: cell-based
T2 sequence (Q7TQN9 whole entry): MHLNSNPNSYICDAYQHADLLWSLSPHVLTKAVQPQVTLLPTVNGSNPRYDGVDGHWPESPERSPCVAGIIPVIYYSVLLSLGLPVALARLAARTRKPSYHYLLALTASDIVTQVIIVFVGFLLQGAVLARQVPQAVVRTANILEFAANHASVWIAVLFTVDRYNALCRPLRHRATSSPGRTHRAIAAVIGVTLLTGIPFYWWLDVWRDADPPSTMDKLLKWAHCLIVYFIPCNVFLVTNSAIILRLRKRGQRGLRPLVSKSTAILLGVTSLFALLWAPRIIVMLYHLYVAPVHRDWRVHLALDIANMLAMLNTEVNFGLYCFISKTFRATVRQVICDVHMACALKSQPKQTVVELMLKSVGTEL

[11] = molecular target: Sodium channel protein type 5 subunit alpha (Homo sapiens, UniProt Q14524); test: Inhibition of Nav1.5 (unknown origin)
[12] = molecular target: T1, Probable G-protein coupled receptor 142; test: Agonist activity at human GPR142 expressed in CHO cells measured after 30 to 60 mins by IP-One assay; assay type: cell-based
[13] = molecular target: T3, Probable G-protein coupled receptor 142 (Mus musculus) (UniProt Q7TQN9); test: Agonist activity at GPR142 in mouse islets assessed as potentiation of glucose-stimulated insulin secretion at 3 to 10 uM in presence of 16 mM glucose
T3 sequence (whole entry): T2 sequence (Q7TQN9 whole entry)
Summary of the method: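 Ex vivo insulin secretion in freshly isolated mouse islets, tested at low (2 mM) and high (16 mM) glucose. GLP-1 was run as a reference in the same experiment. Each treatment was compared with vehicle by 1-way ANOVA.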

[14] = molecular target: Cytochrome P450 2D6 (Homo sapiens, UniProt P10635); test: Inhibition of CYP2D6 (unknown origin); assay type: ADME
[15] = Drug level in fasted C57BL/6 mouse plasma at 30 mg/kg, po measured after 2.5 hrs post dose; assay type: ADME, organism-based; summary of the method: as §1
[16] = molecular target: T2, Probable G-protein coupled receptor 142; test: Agonist activity at mouse GPR142 expressed in CHO cells measured after 30 to 60 mins by IP-One assay; assay type: cell-based
[17] = Plasma clearance in Sprague-Dawley rat at 1 mg/kg, iv or 2 mg/kg, po; assay type: ADME, organism-based
[18] = Solubility of the compound in PBS at pH 2; assay type: physicochemical
[19] = tested on: Mus musculus; test: Antihyperglycemic activity in fasted C57BL/6 mouse assessed as reduction in glucose AUC (0 to 120 mins) at 30 mg/kg, po administered prior to dextrose challenge by oral glucose tolerance test; assay type: functional; design: scale not given: the % may be the effect or the level left; summary of the method: as §2
[20] = Metabolic stability in mouse liver microsomes assessed as compound remaining at 1 uM measured after 30 mins; assay type: ADME; settings: read-out: Stability
[21] = tested on: Mus musculus; test: Antihyperglycemic activity in fasted C57BL/6 mouse assessed as reduction in glucose AUC (0 to 120 mins) at 3 mg/kg, po administered prior to dextrose challenge by oral glucose tolerance test; assay type: functional; design: scale not given: the % may be the effect or the level left; summary of the method: as §2
[22] = Unbound clearance in Sprague-Dawley rat plasma at 1 mg/kg, iv or 2 mg/kg, po; assay type: ADME, organism-based; settings: in vivo
Summary of the method: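 Rat pharmacokinetic study; plasma clearance corrected for plasma protein binding as Clu = Clp/fu, where fu is the unbound fraction in plasma.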

[23] = Lipophilicity, log D of the compound at pH 7; assay type: physicochemical; settings: buffer
[24] = molecular target: Cytochrome P450 3A4 (Homo sapiens, UniProt P08684); test: Inhibition of CYP3A4 (unknown origin); assay type: ADME
[25] = Drug level in fasted C57BL/6 mouse plasma at 1 mg/kg, po measured after 2.5 hrs post dose; assay type: ADME, organism-based; summary of the method: as §1
[26] = Fraction unbound in Sprague-Dawley rat plasma at 1 mg/kg, iv or 2 mg/kg, po; assay type: ADME, organism-based
[27] = Metabolic stability in human liver microsomes assessed as compound remaining at 1 uM measured after 30 mins; assay type: ADME; settings: read-out: Stability
[28] = Oral bioavailability in Sprague-Dawley rat at 2 mg/kg; assay type: ADME, organism-based; settings: in vivo
[29] = tested on: Mus musculus; test: Antihyperglycemic activity in fasted C57BL/6 mouse assessed as reduction in glucose AUC administered prior to dextrose challenge measured after 90 mins by oral glucose tolerance test; assay type: functional

Cytochrome P450 3A4, sequence (P08684 whole entry): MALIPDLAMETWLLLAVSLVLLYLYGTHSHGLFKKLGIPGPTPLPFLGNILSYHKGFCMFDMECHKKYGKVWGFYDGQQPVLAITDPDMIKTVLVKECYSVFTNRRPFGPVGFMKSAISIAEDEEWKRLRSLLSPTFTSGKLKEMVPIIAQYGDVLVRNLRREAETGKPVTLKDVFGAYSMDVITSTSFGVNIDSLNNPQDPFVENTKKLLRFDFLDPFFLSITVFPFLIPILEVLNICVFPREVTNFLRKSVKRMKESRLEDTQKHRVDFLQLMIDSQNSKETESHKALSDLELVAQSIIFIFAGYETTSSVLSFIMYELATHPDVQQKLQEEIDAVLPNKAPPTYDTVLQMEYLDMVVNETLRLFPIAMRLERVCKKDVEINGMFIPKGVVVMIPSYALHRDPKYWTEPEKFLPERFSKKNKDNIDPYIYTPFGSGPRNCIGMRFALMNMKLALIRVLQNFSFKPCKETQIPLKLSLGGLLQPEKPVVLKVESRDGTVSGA
Voltage-dependent L-type calcium channel subunit alpha-1C, sequence (Q13936 whole entry): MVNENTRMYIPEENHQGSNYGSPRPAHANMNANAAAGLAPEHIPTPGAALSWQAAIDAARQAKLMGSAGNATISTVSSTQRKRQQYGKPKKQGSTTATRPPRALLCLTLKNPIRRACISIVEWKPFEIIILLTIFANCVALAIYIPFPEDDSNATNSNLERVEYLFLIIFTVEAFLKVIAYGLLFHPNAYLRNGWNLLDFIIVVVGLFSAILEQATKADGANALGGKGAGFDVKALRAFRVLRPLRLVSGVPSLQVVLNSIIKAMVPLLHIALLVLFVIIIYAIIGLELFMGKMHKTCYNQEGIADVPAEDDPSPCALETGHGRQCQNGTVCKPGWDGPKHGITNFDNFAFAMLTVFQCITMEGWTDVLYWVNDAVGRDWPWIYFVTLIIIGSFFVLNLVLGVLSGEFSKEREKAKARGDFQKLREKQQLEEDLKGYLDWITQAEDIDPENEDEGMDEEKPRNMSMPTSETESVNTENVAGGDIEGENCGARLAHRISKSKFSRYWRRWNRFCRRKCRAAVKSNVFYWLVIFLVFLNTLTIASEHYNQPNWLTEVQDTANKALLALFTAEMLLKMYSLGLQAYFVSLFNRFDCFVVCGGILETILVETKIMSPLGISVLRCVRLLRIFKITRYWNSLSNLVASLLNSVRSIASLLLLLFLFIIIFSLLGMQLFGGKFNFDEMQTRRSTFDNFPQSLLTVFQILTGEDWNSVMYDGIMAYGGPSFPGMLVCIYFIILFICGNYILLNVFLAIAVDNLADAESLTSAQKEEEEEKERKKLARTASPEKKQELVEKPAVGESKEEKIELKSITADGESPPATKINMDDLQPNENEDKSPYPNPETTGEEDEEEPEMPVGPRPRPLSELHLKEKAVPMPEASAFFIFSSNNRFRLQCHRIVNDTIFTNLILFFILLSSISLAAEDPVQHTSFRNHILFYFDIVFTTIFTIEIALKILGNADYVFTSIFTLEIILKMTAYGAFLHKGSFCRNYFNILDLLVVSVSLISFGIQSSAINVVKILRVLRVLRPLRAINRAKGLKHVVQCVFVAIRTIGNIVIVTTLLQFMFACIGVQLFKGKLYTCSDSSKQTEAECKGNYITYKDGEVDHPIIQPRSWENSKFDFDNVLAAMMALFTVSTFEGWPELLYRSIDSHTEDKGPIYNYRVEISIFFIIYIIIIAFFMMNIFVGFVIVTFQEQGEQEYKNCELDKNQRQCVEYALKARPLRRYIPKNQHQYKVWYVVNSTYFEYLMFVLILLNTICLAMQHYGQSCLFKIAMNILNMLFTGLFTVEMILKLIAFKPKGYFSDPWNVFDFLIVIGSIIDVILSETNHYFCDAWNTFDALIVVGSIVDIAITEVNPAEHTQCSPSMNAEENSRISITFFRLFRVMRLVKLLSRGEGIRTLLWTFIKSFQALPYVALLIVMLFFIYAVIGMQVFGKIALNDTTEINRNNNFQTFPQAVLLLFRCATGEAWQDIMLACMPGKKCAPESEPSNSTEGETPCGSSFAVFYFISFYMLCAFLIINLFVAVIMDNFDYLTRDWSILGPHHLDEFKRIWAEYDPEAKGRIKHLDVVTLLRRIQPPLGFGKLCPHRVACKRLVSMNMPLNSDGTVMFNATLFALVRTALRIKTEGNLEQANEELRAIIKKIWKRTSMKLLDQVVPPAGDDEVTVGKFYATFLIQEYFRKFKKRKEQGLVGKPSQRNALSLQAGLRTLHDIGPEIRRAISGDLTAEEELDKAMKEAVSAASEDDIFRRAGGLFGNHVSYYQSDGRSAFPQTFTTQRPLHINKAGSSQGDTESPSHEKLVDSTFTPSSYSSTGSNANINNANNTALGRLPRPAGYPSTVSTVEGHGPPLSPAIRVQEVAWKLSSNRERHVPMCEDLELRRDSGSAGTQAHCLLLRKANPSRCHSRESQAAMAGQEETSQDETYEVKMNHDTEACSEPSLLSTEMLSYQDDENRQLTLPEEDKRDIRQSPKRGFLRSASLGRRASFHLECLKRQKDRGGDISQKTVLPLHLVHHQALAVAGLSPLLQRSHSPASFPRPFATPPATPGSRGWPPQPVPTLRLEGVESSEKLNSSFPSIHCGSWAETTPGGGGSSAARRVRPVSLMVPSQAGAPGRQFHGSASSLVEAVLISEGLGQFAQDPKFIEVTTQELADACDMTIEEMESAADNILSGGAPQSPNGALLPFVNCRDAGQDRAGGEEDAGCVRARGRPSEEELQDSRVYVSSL
Sodium channel protein type 5 subunit alpha, sequence (Q14524 whole entry): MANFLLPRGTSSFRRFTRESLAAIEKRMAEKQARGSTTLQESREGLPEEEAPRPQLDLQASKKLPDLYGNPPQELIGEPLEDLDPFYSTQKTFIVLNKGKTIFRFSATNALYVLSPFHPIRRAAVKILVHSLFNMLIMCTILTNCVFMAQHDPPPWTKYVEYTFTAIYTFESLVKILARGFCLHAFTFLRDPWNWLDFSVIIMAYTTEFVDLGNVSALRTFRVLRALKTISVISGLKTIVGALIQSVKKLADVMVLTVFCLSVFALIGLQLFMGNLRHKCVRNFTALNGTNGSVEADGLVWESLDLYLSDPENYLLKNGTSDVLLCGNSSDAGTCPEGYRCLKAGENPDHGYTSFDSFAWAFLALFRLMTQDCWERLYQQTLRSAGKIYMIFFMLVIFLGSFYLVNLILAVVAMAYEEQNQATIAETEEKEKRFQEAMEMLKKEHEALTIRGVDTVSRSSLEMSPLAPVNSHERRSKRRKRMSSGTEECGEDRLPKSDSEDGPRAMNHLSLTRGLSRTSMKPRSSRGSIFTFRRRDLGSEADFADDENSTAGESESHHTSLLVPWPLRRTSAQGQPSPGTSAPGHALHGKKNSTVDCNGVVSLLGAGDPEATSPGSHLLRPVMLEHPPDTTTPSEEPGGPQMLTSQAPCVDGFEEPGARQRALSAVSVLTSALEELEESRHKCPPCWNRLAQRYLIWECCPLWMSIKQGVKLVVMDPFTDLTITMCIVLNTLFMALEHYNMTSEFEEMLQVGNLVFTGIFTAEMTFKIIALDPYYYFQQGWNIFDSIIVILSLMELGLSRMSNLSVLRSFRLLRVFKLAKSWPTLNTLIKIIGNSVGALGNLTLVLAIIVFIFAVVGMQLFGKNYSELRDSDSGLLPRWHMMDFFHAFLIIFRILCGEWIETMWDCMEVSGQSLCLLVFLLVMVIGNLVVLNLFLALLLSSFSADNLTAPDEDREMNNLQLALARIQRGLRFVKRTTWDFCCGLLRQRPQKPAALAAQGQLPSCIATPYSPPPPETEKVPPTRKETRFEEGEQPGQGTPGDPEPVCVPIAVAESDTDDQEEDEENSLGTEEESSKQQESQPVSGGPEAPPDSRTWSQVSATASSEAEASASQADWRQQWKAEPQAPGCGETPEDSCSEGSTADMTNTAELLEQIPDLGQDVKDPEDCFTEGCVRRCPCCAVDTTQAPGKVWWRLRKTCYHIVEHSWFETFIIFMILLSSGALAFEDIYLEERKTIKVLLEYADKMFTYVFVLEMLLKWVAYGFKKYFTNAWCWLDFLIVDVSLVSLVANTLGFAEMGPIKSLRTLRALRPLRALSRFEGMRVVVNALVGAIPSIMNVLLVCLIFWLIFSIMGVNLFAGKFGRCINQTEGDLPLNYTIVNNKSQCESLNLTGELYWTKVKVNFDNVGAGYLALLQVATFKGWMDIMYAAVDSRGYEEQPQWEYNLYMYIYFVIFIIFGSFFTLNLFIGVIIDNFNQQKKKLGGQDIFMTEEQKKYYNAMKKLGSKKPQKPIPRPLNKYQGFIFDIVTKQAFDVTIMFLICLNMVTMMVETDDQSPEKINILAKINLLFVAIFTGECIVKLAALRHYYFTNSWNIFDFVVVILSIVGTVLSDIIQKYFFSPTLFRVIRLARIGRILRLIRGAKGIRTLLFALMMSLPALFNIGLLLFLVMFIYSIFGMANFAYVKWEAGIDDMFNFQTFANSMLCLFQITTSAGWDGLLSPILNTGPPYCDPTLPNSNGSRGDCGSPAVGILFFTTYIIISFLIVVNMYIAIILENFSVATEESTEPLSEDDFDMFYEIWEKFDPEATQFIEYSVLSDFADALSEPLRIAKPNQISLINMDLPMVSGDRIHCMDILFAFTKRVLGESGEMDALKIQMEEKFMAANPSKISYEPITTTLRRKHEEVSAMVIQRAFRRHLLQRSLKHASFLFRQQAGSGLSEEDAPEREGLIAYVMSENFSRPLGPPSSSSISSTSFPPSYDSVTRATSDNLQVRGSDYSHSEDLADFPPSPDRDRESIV

Cc1nccn1-c1ccc(-c2cn(CC(=O)Nc3cccc(Cl)c3Cl)nn2)cc1
concentration at 2.5 h [1]: 274 nM | IC50 [2]: 21 µM | Activity [3]: 49% | remaining at 0.5 h, 1 µM [4]: 75% | Cp(f) [5]: 149 nM | half-life [6]: 54 min | Papp at 3 h, 5 µM [7]: 28 ×10⁻⁶ cm/s | EC50 [8]: 0.025 µM | solubility [9]: 5 µM (≈ 2.14 µg/mL) | EC50 [10]: 0.027 µM | IC50 [11]: 21 µM | EC50 [12]: 0.012 µM | Activity [13]: Active | IC50 [14]: 9.4 µM | concentration at 2.5 h [15]: 11500 nM | EC50 [16]: 0.003 µM | clearance [17]: 13 mL/min/kg | solubility [18]: 170 µM (≈ 72.6 µg/mL) | Activity [19]: 89% | remaining at 0.5 h, 1 µM [20]: 63% | Activity [21]: 79% | CL free [22]: 1000 mL/min/kg | logD [23]: 2.42 | IC50 [24]: 15 µM | concentration at 2.5 h [25]: 44 nM | fraction unbound [26]: 0.013 | remaining at 0.5 h, 1 µM [27]: 56% | bioavailability [28]: 56% | Activity [29]: Dose-dependent effect
